Experiments:
[1] = Permeability of the compound at pH 7.4 after 18 hrs by PAMPA-BBB assay
[2] = biological target: T1, Amine oxidase [flavin-containing] A (Homo sapiens, UniProt P21397); test: Inhibition of human recombinant MAO-A preincubated for 30 mins followed by p-tyramine hydrochloride addition measured after 30 mins by Amplex red fluorescence based spectrophotometry
T1 sequence (P21397 whole entry): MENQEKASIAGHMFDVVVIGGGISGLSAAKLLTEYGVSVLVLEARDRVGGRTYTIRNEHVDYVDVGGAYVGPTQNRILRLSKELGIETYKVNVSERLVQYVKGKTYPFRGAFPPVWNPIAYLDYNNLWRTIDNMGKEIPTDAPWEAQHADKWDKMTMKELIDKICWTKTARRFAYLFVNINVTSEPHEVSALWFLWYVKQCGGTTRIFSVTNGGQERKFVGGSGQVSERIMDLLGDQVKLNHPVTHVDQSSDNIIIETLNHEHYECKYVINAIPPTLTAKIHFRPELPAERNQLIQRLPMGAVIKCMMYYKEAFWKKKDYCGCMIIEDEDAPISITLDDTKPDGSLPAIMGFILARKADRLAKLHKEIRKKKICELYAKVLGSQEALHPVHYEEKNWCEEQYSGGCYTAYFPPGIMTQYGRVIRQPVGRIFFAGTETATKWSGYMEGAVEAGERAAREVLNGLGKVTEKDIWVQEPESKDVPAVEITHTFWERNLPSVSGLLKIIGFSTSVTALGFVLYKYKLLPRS
Summary of the method: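 hrMAO-A at 0.36 U/mL preincubated with serial inhibitor dilutions for 30 min at 37 °C. Reaction started by adding 1 mM tyramine, 0.04 U/mL HRP and Amplex UltraRed in 0.25 mM sodium phosphate pH 7.4 (final). Resorufin fluorescence read at 530/590 nm for at least 30 min. No-compound activity set as 100%. Interference checked without enzyme.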

[3] = biological target: T2, Amine oxidase [flavin-containing] B (Homo sapiens, UniProt P27338); test: Inhibition of human recombinant MAO-B preincubated for 30 mins followed by p-tyramine hydrochloride addition measured after 30 mins by Amplex red fluorescence based spectrophotometry
T2 sequence (P27338 whole entry): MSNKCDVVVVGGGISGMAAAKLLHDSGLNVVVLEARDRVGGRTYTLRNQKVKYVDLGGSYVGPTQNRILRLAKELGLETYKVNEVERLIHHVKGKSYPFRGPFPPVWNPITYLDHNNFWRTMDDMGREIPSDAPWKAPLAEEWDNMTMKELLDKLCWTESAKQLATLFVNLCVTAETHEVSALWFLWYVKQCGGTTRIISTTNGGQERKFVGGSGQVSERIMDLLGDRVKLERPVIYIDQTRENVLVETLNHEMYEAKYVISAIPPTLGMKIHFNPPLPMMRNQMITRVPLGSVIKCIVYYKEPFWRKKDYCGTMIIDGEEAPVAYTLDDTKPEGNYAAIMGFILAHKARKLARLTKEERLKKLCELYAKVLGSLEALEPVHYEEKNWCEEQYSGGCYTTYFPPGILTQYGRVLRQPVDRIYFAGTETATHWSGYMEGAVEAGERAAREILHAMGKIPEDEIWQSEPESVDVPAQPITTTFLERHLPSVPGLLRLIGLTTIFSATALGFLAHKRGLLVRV

Homo sapiens = organism: Homo sapiens; test: Selectivity index, ratio of IC50 for human recombinant MAO-A to IC50 for human recombinant MAO-B
[4] = biological target: T2, Amine oxidase [flavin-containing] B; test: Irreversible inhibition of human recombinant MAO-B at 50 uM preincubated for 1 h followed by 100 fold enzyme dilution and p-tyramine hydrochloride substrate addition measured after 40 mins by Amplex red fluorescence based spectrophotometry
[5] = biological target: T2, Amine oxidase [flavin-containing] B; test: Time-dependent inhibition of human recombinant MAO-B at 10 uM preincubated with enzyme followed by p-tyramine hydrochloride substrate addition by Amplex red fluorescence based spectrophotometry
Summary of the method: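 hrMAO-B was preincubated with inhibitor at 10 µM for 0–360 min. After each preincubation, activity was measured in the standard Amplex UltraRed/tyramine/HRP fluorometric assay at 530/590 nm. Results were expressed as % of control samples versus preincubation time.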

| SMILES | Papp at 18 h [1] | IC50 [2] | IC50 [3] | Ratio IC50 (Homo sapiens) | inhibition (INH) [4] | TDI [5] |
| --- | --- | --- | --- | --- | --- | --- |
| CCn1cc(C(=O)O)c(=O)c2cc(F)c(N3CCNC(C)C3)c(F)c21 (stereo not given) [LOMEFLOXACIN] | < 0.78 ×10⁻⁶ cm/s | – | – | – | – | – |
| C#CCN(C)CCc1nnn(-c2ccccc2)c1CC | 17 ×10⁻⁶ cm/s | 7.5 µM | 213 µM | 0.04 | – | – |
| CNCCCN1c2ccccc2CCc2ccccc21 [DESIPRAMINE] | 12 to 17.8 ×10⁻⁶ cm/s | – | – | – | – | – |
| CCn1cc(C(=O)O)c(=O)c2cc(F)c(N3CCNCC3)cc21 [NORFLOXACIN] | 0.1 to 0.9 ×10⁻⁶ cm/s | – | – | – | – | – |
| C#CCN(C)Cc1cn(Cc2ccccc2)nn1 | 2.3 ×10⁻⁶ cm/s | > 500 µM | 129 µM | > 3.9 | – | – |
| C#CCN(C)Cc1nnn(CC)c1C | – | 267 µM | 105 µM | 2.6 | – | – |
| C#CCN(C)CCc1nnn(-c2ccccc2)c1CCCC | 21.4 ×10⁻⁶ cm/s | 17.3 µM | 156 µM | 0.1 | – | – |
| C#CCN(C)CCc1nnn(C(C)c2ccccc2)c1C (stereo not given) | 20 ×10⁻⁶ cm/s | 47 µM | 134 µM | 0.4 | – | – |
| Clc1cccc(Cl)c1N=C1NCCN1 [CLONIDINE] | 5.3 to 6.5 ×10⁻⁶ cm/s | – | – | – | – | – |
| C#CCN(C)CCc1nnn(-c2ccccc2)c1CCC | 17.2 ×10⁻⁶ cm/s | 26.1 µM | 157 µM | 0.2 | – | – |
| C#CCN(C)CCc1cn(Cc2ccccc2)nn1 | 15.6 ×10⁻⁶ cm/s | 97.1 µM | 3.5 µM | 27.7 | Active | Active |
| C#CCN(C)Cc1cn(CC)nn1 | – | 135 µM | 249 µM | 0.5 | – | – |
| CC(=O)[C@H]1CC[C@H]2[C@@H]3CCC4=CC(=O)CC[C@]4(C)[C@H]3CC[C@]12C [PROGESTERONE] | 9.3 to 16.8 ×10⁻⁶ cm/s | – | – | – | – | – |
| CN(C)CCCN1c2ccccc2Sc2ccccc21 [PROMAZINE] | 8.8 to 13.8 ×10⁻⁶ cm/s | – | – | – | – | – |
| CN1C(C(=O)Nc2ccccn2)=C(O)c2ccccc2S1(=O)=O [PIROXICAM] | 1.93 to 2.5 ×10⁻⁶ cm/s | – | – | – | – | – |
| C#CCN(C)Cc1cccc(Cc2cn(C)nn2)c1 | 15.6 ×10⁻⁶ cm/s | 2.1 µM | 65 µM | 0.03 | – | – |
| CN/C(=N/CCSCc1nc[nH]c1C)NC#N [CIMETIDINE] | < 0.7 ×10⁻⁶ cm/s | – | – | – | – | – |
| C#CCN(C)Cc1cn(CCc2ccccc2)nn1 | 0.6 ×10⁻⁶ cm/s | > 500 µM | 11.2 µM | > 44.6 | – | – |
| C#CCN(C)Cc1ccc(Cc2cn(C)nn2)cc1 | 14.8 ×10⁻⁶ cm/s | 0.5 µM | 0.6 µM | 0.9 | – | – |
| C#CCN(C)CCc1ccc(Cc2cn(C)nn2)cc1 | 4.5 ×10⁻⁶ cm/s | 27.4 µM | 5.2 µM | 5.3 | – | – |
| C#CCN(C)CCc1cn(CC)nn1 | – | 554 µM | 374 µM | 1.5 | – | – |
| C#CCN(C)CCc1nnn(CC)c1C | – | 91.2 µM | 238 µM | 0.4 | – | – |
| C#CCN(C)CCc1cn(CCc2ccccc2)nn1 | 14.8 ×10⁻⁶ cm/s | 56.1 µM | 173 µM | 0.3 | – | – |
| C#CCN(C)Cc1nnn(C)c1CCCC | 29.9 ×10⁻⁶ cm/s | < 300 µM | 94.7 µM | < 3.2 | – | – |

Source: ChEMBL document CHEMBL4477223, “Design, synthesis and biological evaluation of N-methyl-N-[(1,2,3-triazol-4-yl)alkyl]propargylamines as novel monoamine oxidase B inhibitors” (Bioorg Med Chem, 2016)
